Laboratory results taken from ChEMBL document CHEMBL1134791, “2- and 3-substituted 1,4-naphthoquinone derivatives as subversive substrates of trypanothione reductase and lipoamide dehydrogenase from Trypanosoma cruzi: synthesis and correlation between redox cycling activities and in vitro cytotoxicity” (J Med Chem, 2001).

Assays:
[1] = substrate: CC1=C(CCCCC(=O)NCCCN2CCN(CCCNC(=O)CCCCC3=C(C)C(=O)c4cccc(O)c4C3=O)CC2)C(=O)c2c(O)cccc2C1=O; experiment: (§1) Vmax is the maximum velocity of the TcTR (Trypanosoma cruzi trypanothione reductase) catalyzed NADH oxidation.
[2] = substrate: CC1=C(CCCCCC(=O)NCCCNCCCNC(=O)CCCCCC2=C(C)C(=O)c3ccccc3C2=O)C(=O)c2ccccc2C1=O; experiment: as §1
[3] = substrate: CC1=C(CCCCC(=O)NCCCCNCCCNC(=O)CCCCC2=C(C)C(=O)c3ccccc3C2=O)C(=O)c2ccccc2C1=O; experiment: (§2) The Michaelis-Menten constant for NADPH oxidation by TcTR (Trypanosoma cruzi trypanothione reductase)
How it was run: (§3)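 Recombinant TcTR (0.6 U) in 20 mM Hepes, 1 mM EDTA, 0.15 M KCl, pH 7.25 at 22 °C, with 200 µM NADPH and naphthoquinone at five concentrations (0–100 µM) in 1% DMSO. NADPH oxidation at 340 nm; intrinsic oxidase rate not subtracted. Km and Vmax from nonlinear Michaelis–Menten fit; kcat and kcat/Km calculated.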

[4] = substrate: CC1=C(CCCC(=O)NCCCCNCCCNC(=O)CCCC2=C(C)C(=O)c3ccccc3C2=O)C(=O)c2ccccc2C1=O; experiment: as §2; how it was run: as §3
[5] = substrate: CC1=C(CCC(=O)NCCCCNCCCNC(=O)CCC2=C(C)C(=O)c3ccccc3C2=O)C(=O)c2ccccc2C1=O; experiment: as §2; how it was run: as §3
[6] = substrate: CC1=C(CCCC(=O)NCCCN2CCN(CCCNC(=O)CCCC3=C(C)C(=O)c4ccccc4C3=O)CC2)C(=O)c2ccccc2C1=O; experiment: as §2; how it was run: as §3
[7] = substrate: CC1=C(CCCCC(=O)NCCCNCCCNC(=O)CCCCC2=C(C)C(=O)c3ccccc3C2=O)C(=O)c2ccccc2C1=O; experiment: as §2; how it was run: as §3
[8] = substrate: CC1=C(CCC(=O)NCCCN2CCN(CCCNC(=O)CCC3=C(C)C(=O)c4cccc(O)c4C3=O)CC2)C(=O)c2c(O)cccc2C1=O; experiment: as §2; how it was run: as §3
[9] = substrate: CC1=CC(=O)c2c(O)cccc2C1=O; experiment: as §2; how it was run: as §3
[10] = substrate: CC1=C(CCCCC(=O)NCCCNCCCNC(=O)CCCCC2=C(C)C(=O)c3cccc(O)c3C2=O)C(=O)c2c(O)cccc2C1=O; experiment: as §2; how it was run: as §3
[11] = substrate: CC1=C(CCCC(=O)NCCCN2CCN(CCCNC(=O)CCCC3=C(C)C(=O)c4cccc(O)c4C3=O)CC2)C(=O)c2c(O)cccc2C1=O; experiment: as §2; how it was run: as §3
[12] = substrate: CC1=C(CCCCC(=O)NCCCN2CCN(CCCNC(=O)CCCCC3=C(C)C(=O)c4cccc(O)c4C3=O)CC2)C(=O)c2c(O)cccc2C1=O; experiment: as §2; how it was run: as §3
[13] = substrate: CC1=C(CCCCCC(=O)NCCCCNCCCNC(=O)CCCCCC2=C(C)C(=O)c3cccc(O)c3C2=O)C(=O)c2c(O)cccc2C1=O; experiment: as §2; how it was run: as §3
[14] = substrate: CC1=C(CCCCCC(=O)NCCCN2CCN(CCCNC(=O)CCCCCC3=C(C)C(=O)c4cccc(O)c4C3=O)CC2)C(=O)c2c(O)cccc2C1=O; experiment: as §2; how it was run: as §3
[15] = substrate: CC1=C(CCCCCC(=O)NCCCNCCCNC(=O)CCCCCC2=C(C)C(=O)c3ccccc3C2=O)C(=O)c2ccccc2C1=O; experiment: as §2; how it was run: as §3
[16] = substrate: CC1=C(CCCCCC(=O)NCCCNCCCNC(=O)CCCCCC2=C(C)C(=O)c3cccc(O)c3C2=O)C(=O)c2c(O)cccc2C1=O; experiment: as §2; how it was run: as §3
[17] = substrate: CC1=C(CCCCCC(=O)NCCCN2CCN(CCCNC(=O)CCCCCC3=C(C)C(=O)c4ccccc4C3=O)CC2)C(=O)c2ccccc2C1=O; experiment: as §2; how it was run: as §3
[18] = substrate: CC1=C(CCCCC(=O)NCCCCNCCCNC(=O)CCCCC2=C(C)C(=O)c3cccc(O)c3C2=O)C(=O)c2c(O)cccc2C1=O; experiment: as §2; how it was run: as §3
[19] = substrate: CC1=CC(=O)c2ccccc2C1=O; experiment: as §2; how it was run: as §3
[20] = substrate: CC1=C(CCCCC(=O)NCCCN2CCN(CCCNC(=O)CCCCC3=C(C)C(=O)c4ccccc4C3=O)CC2)C(=O)c2ccccc2C1=O; experiment: as §2; how it was run: as §3
[21] = substrate: CC1=C(CCC(=O)NCCCCNCCCNC(=O)CCC2=C(C)C(=O)c3cccc(O)c3C2=O)C(=O)c2c(O)cccc2C1=O; experiment: as §2; how it was run: as §3
[22] = substrate: CC1=C(CCC(=O)NCCCNCCCNC(=O)CCC2=C(C)C(=O)c3cccc(O)c3C2=O)C(=O)c2c(O)cccc2C1=O; experiment: as §2; how it was run: as §3
[23] = substrate: CC1=C(CCCC(=O)NCCCNCCCNC(=O)CCCC2=C(C)C(=O)c3cccc(O)c3C2=O)C(=O)c2c(O)cccc2C1=O; experiment: as §2; how it was run: as §3
[24] = substrate: CC1=C(CCCC(=O)NCCCCNCCCNC(=O)CCCC2=C(C)C(=O)c3cccc(O)c3C2=O)C(=O)c2c(O)cccc2C1=O; experiment: as §2; how it was run: as §3
[25] = substrate: CC1=C(CCC(=O)NCCCNCCCNC(=O)CCC2=C(C)C(=O)c3ccccc3C2=O)C(=O)c2ccccc2C1=O; experiment: as §2; how it was run: as §3
[26] = substrate: CC1=C(CCC(=O)NCCCN2CCN(CCCNC(=O)CCC3=C(C)C(=O)c4ccccc4C3=O)CC2)C(=O)c2ccccc2C1=O; experiment: as §2; how it was run: as §3
[27] = substrate: CC1=C(CCCCCC(=O)NCCCCNCCCNC(=O)CCCCCC2=C(C)C(=O)c3ccccc3C2=O)C(=O)c2ccccc2C1=O; experiment: as §2; how it was run: as §3
[28] = substrate: CC1=C(CCCC(=O)NCCCNCCCNC(=O)CCCC2=C(C)C(=O)c3ccccc3C2=O)C(=O)c2ccccc2C1=O; experiment: as §2; how it was run: as §3
[29] = substrate: CC1=C(CCC(=O)NCCCCNCCCNC(=O)CCC2=C(C)C(=O)c3ccccc3C2=O)C(=O)c2ccccc2C1=O; experiment: Vmax is the maximum velocity of the TcTR (Trypanosoma cruzi trypanothione reductase) catalyzed NADPH oxidation.
[30] = substrate: CC1=CC(=O)c2c(O)cccc2C1=O; experiment: as above
[31] = substrate: CC1=C(CCC(=O)NCCCNCCCNC(=O)CCC2=C(C)C(=O)c3ccccc3C2=O)C(=O)c2ccccc2C1=O; experiment: as above
[32] = substrate: CC1=C(CCCC(=O)NCCCNCCCNC(=O)CCCC2=C(C)C(=O)c3ccccc3C2=O)C(=O)c2ccccc2C1=O; experiment: as above

B1: Trypanothione reductase (Trypanosoma cruzi), P28593 (protein)
chain: MMSKIFDLVVIGAGSGGLEAAWNAATLYKKRVAVIDVQMVHGPPFFSALGGTCVNVGCVPKKLMVTGAQYMEHLRESAGFGWEFDRTTLRAEWKKLIAVKDEAVLNINKSYEEMFRDTEGLEFFLGWGSLESKNVVNVRESADPASAVKERLETENILLASGSWPHMPNIPGIEHCISSNEAFYLPEPPRRVLTVGGGFISVEFAGIFNAYKPKDGQVTLCYRGEMILRGFDHTLREELTKQLTANGIQILTKENPAKVELNADGSKSVTFESGKKMDFDLVMMAIGRSPRTKDLQLQNAGVMIKNGGVQVDEYSRTNVSNIYAIGDVTNRVMLTPVAINEAAALVDTVFGTNPRKTDHTRVASAVFSIPPIGTCGLIEEVASKRYEVVAVYLSSFTPLMHNISGSKYKTFVAKIITNHSDGTVLGVHLLGDNAPEIIQGVGICLKLNAKISDFYNTIGVHPTSAEELCSMRTPSYYYVKGEKMEKPSEASL
Vmax [1]: 5.13 µM/min/mg
Vmax [2]: 0.09 µM/min/mg
Km [3]: 16 µM
Km [4]: 74 µM
Km [5]: 30 µM
Km [6]: 12 µM
Km [7]: 37 µM
Km [8]: 78 µM
Km [9]: 15 µM
Km [10]: 28 µM
Km [11]: 52 µM
Km [12]: 17 µM
Km [13]: 37 µM
Km [14]: 8 µM
Km [15]: 3 µM
Km [16]: 28 µM
Km [17]: 12 µM
Km [18]: 20 µM
Km [19]: 21 µM
Km [20]: 16 µM
Km [21]: 48 µM
Km [22]: 230 µM
Km [23]: 55 µM
Km [24]: 93 µM
Km [25]: 47 µM
Km [26]: 14 µM
Km [27]: 21 µM
Km [28]: 23 µM
Vmax [29]: 1.83 µM/min/mg
Vmax [30]: 0.31 µM/min/mg
Vmax [31]: 1.3 µmol/min/mg
Vmax [32]: 0.45 µM/min/mg
